Converted amounts (≈) assume the structure as drawn. The source made the active and inactive calls. The calls are words filed in the database; no cut-off is given here.
Experiments:
[1] = test system: Usutu virus; test: Antiviral activity against USUV 3345 isolate Arb276 infected in African green monkey Vero cells assessed as reduction in viral replication pretreated with virus for 1 hr followed by infection of cells with compound treated-virus for 20 hrs by focus reduction assay; format: functional, organism-based; details: Usutu virus, 3345, Vero; for EC90: time 21 hrs
[2] = test system: Zika virus; test: Antiviral activity against ZIKV MR766 infected in human Huh-7 cells assessed as reduction in viral replication pretreated with virus for 1 hr followed by infection of cells with compound treated-virus for 30 hrs by focus reduction assay; format: functional, organism-based; details: for EC50: MR766, Huh-7; for EC90: MR766, Huh-7, time 31 hrs
Method in brief: (§1)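 Dose-response: serial dilutions (100 to 0.13 μM) preincubated 1 h at 37 °C with virus (MOI 0.02), then added to cells for 20 h (USUV) or 30 h (ZIKV) in 2% FBS DMEM. Cells per well: Vero 1.2 × 10^4, A549 1.3 × 10^4, Huh7 1.6 × 10^4. Foci immunostained and counted. EC50/EC90 fitted by variable-slope sigmoidal curve, mean of three independent experiments.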

[3] = test system: Zika virus; test: Antiviral activity against ZIKV MR766 infected in African green monkey Vero cells assessed as viral growth inhibition at 11 to 100 uM pretreated with virus for 1 hr followed by infection of cells with compound treated-virus for 30 hrs by focus reduction assay relative to control; format: functional; details: dose 11-100 µM, time 31 hrs
Method in brief: (§2)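 Virus (MOI 0.02) preincubated with compound 1 h at 37 °C, then mixture put on Vero cells (1.2 × 10^4/well, seeded the day before) in DMEM with 2% FBS for 30 h (ZIKV) or 20 h (USUV) at 37 °C. Fixed in cold acetone-methanol, foci immunostained with anti-flavivirus E 4G2 antibody and counted. % infection is relative to DMSO-treated wells. Screen used 100, 33 and 11 μM.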

[4] = Cytotoxicity against African green monkey Vero cells infected with ZIKV MR766 pretreated with virus for 1 hr followed by infection of cells with compound treated-virus for 30 hrs by MTS assay; format: toxicity, cell-based; details: chlorocebus sabaeus
Method in brief: (§3)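 MTS viability assay. Cells were treated under the same conditions as the antiviral assays. Absorbance was expressed as % of medium-only cells, and CC50 was derived from the curve. Seeding densities were 1.2 × 10^4/well for Vero, 1.3 × 10^4/well for A549 and 1.6 × 10^4/well for Huh7. DMEM with 2% FBS.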

[5] = test system: Zika virus; test: Antiviral activity against ZIKV MR766 infected in African green monkey Vero cells assessed as viral growth inhibition at 0.13 to 100 uM pretreated with cells 24 hrs prior to viral infection by time of addition assay; format: functional, organism-based; details: dose 0.13-100 µM
Method in brief: (§4)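 Time-of-addition assay in Vero. Serial dilutions (100 to 0.13 μM) were added to cells 24 h or 2 h before infection, during the 2 h infection, or post-infection for 24 h (USUV) or 30 h (ZIKV). Cells were fixed in cold acetone-methanol (50:50) and infected cells detected by indirect immunostaining. EC50/EC90 came from variable-slope sigmoidal fits; mean of three independent experiments.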

[6] = test system: Usutu virus; test: Antiviral activity against USUV 3345 isolate Arb276 infected in African green monkey Vero cells assessed as viral growth inhibition at 0.13 to 100 uM treated immediately after viral infection for 24 hrs by time of addition assay; format: functional, organism-based; details: dose 0.13-100 µM; method in brief: as §4
[7] = Selectivity index, ratio of CC50 for African green monkey Vero cells infected with USUV 3345 isolate Arb276 to EC50 for USUV 3345 isolate Arb276 infected in African green monkey Vero cells; format: toxicity, cell-based; details: read-out: Ratio CC50/EC50
[8] = test system: Usutu virus; test: Antiviral activity against USUV 3345 isolate Arb276 infected in African green monkey Vero cells assessed as viral growth inhibition at 0.13 to 100 uM pretreated with cells 24 hrs prior to viral infection by time of addition assay; format: functional, organism-based; details: dose 0.13-100 µM; method in brief: as §4
[9] = test system: Zika virus; test: Antiviral activity against ZIKV MR766 infected in African green monkey Vero cells assessed as viral growth inhibition at 0.13 to 100 uM pretreated with cells 2 hrs prior to viral infection by time of addition assay; format: functional, organism-based; details: dose 0.13-100 µM; method in brief: as §4
[10] = Cytotoxicity against human A549 cells infected with ZIKV MR766 pretreated with virus for 1 hr followed by infection of cells with compound treated-virus for 30 hrs by MTS assay; format: toxicity, cell-based; method in brief: as §3
[11] = test system: Zika virus; test: Antiviral activity against ZIKV MR766 infected in African green monkey Vero cells assessed as viral growth inhibition at 0.13 to 100 uM treated immediately after viral infection for 30 hrs by time of addition assay; format: functional, organism-based; details: dose 0.13-100 µM; method in brief: as §4
[12] = test system: Usutu virus; test: Antiviral activity against USUV 3345 isolate Arb276 infected in African green monkey Vero cells assessed as viral growth inhibition at 11 to 100 uM pretreated with virus for 1 hr followed by infection of cells with compound treated-virus for 20 hrs by focus reduction assay relative to control; format: functional; details: dose 11-100 µM, time 21 hrs; method in brief: as §2
[13] = test system: Zika virus; test: Antiviral activity against ZIKV MR766 infected in African green monkey Vero cells assessed as reduction in plaque formation pretreated with virus for 1 hr followed by infection of cells with compound treated-virus for 2 hrs and further treatment of compound for 72 hrs by crystal violet staining based assay; format: functional, organism-based; details: time 75.0 hrs
Method in brief: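 Plaque reduction assay. Vero cells were seeded 6 × 10^4/well. ZIKV (MOI 0.005) was preincubated with serial compound dilutions for 1 h at 37 °C, then adsorbed on cells for 2 h. After two washes, cells were overlaid with 1.2% methylcellulose in DMEM for 72 h, then fixed and stained with 0.1% crystal violet for 30 min. Plaques counted; EC50/EC90 from variable-slope sigmoidal fits.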

[14] = test system: Usutu virus; test: Antiviral activity against USUV 3345 isolate Arb276 infected in human Huh-7 cells assessed as reduction in viral replication pretreated with virus for 1 hr followed by infection of cells with compound treated-virus for 20 hrs by focus reduction assay; format: functional, organism-based; details: Usutu virus, 3345, Huh-7; for EC90: time 21 hrs; method in brief: as §1
[15] = Solubility in DMSO at 25 degreeC; format: physicochemical
[16] = test system: Zika virus; test: Antiviral activity against ZIKV MR766 infected in human A549 cells assessed as reduction in viral replication pretreated with virus for 1 hr followed by infection of cells with compound treated-virus for 30 hrs by focus reduction assay; format: functional, organism-based; details: for EC90: time 31 hrs; method in brief: as §1
[17] = test system: Zika virus; test: Antiviral activity against ZIKV MR766 infected in African green monkey Vero cells assessed as viral growth inhibition at 0.13 to 100 uM treated immediately after viral infection for 2 hrs by time of addition assay; format: functional, organism-based; details: dose 0.13-100 µM, in the assay text read “during viral infection” for “immediately after viral infection”; method in brief: as §4
[18] = Selectivity ratio of EC50 for antiviral activity against ZIKV MR766 infected in African green monkey Vero cells pretreated with cells 24 hrs prior to viral infection to EC50 for antiviral activity against ZIKV MR766 infected in African green monkey Vero cells treated immediately after viral infection for 30 hrs; format: functional, Zika virus
Method in brief: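 Time of addition: serial dilutions (100 to 0.13 μM) put on cells either 24 h before infection or after infection for 30 h (ZIKV). Infected cells fixed in acetone-methanol and immunostained. EC50 computed for each treatment condition by sigmoidal fit; the ratio compares the two EC50s.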

[19] = Cytotoxicity against African green monkey Vero cells infected with USUV 3345 isolate Arb276 pretreated with virus for 1 hr followed by infection of cells with compound treated-virus for 20 hrs by MTS assay; format: toxicity, cell-based; details: chlorocebus sabaeus; method in brief: as §3
[20] = Solubility in i-propanol at 25 degreeC; format: physicochemical
[21] = test system: Zika virus; test: Antiviral activity against ZIKV MR766 infected in African green monkey Vero cells assessed as reduction in viral replication pretreated with virus for 1 hr followed by infection of cells with compound treated-virus for 30 hrs by focus reduction assay; format: functional, organism-based; details: for EC90: time 31 hrs

SMILES | EC50 [1] [µM] | EC90 [1] [µM] | EC50 [2] [µM] | EC90 [2] [µM] | inhibition (INH) [3] [%] | CC50 at 31 h [4] [µM] | Activity [5] | Activity [6] | selectivity ratio [7] | Activity [8] | Activity [9] | CC50 at 31 h [10] [µM] | Activity [11] | inhibition (INH) [12] [%] | Activity [13] | EC50 [14] [µM] | EC90 [14] [µM] | solubility [15] [µg/mL] | EC50 [16] [µM] | EC90 [16] [µM] | also measured
O=C1[C@@H]2CCCN2[C@@H](c2ccc([C@H]3C[C@@H](O)[C@@H](CO)O3)cc2)N1c1ccc([N+](=O)[O-])cc1 | 2.53 | 3.89 | 2.26 | 4.26 | 100 | > 500 | Active | Active | > 198 | Active | inactive | > 500 | Active | 100 | Active | 3.91 | 5.77 | 96000 (≈ 218 mM) | 3.95 | 10.9 | Activity [17]: inactive; Ratio EC50 [18]: 5; CC50 at 21 h [19]: > 500 µM; solubility [20]: 7320 µg/mL (≈ 16.7 mM); EC50 [21]: 7.96 µM; EC90 [21]: 12.3 µM
O=C1C[C@H](c2ccc([C@H]3N(c4ccc([N+](=O)[O-])cc4)C(=O)[C@@H]4CCCN43)cc2)O[C@@H]1CO | 2.76 | 4.34 | 2.36 | 4.19 | 100 | > 500 | Active | Active | > 181 | Active | inactive | > 500 | Active | 100 | Active | 4 | 6.28 | 130000 (≈ 297 mM) | 3.8 | 10.2 | Activity [17]: inactive; Ratio EC50 [18]: 5; CC50 at 21 h [19]: > 500 µM; solubility [20]: 8570 µg/mL (≈ 19.6 mM); EC50 [21]: 9.73 µM; EC90 [21]: 15.4 µM
